{
  "source": "ChEMBL document CHEMBL4354876",
  "about": "“A Selective Modulator of Peroxisome Proliferator-Activated Receptor γ with an Unprecedented Binding Mode” (J Med Chem, 2020)",
  "key": {"[1]": {"biological_target": "T1, Peroxisome proliferator-activated receptor gamma (Homo sapiens, UniProt P37231)", "T1 sequence (P37231 whole entry)": "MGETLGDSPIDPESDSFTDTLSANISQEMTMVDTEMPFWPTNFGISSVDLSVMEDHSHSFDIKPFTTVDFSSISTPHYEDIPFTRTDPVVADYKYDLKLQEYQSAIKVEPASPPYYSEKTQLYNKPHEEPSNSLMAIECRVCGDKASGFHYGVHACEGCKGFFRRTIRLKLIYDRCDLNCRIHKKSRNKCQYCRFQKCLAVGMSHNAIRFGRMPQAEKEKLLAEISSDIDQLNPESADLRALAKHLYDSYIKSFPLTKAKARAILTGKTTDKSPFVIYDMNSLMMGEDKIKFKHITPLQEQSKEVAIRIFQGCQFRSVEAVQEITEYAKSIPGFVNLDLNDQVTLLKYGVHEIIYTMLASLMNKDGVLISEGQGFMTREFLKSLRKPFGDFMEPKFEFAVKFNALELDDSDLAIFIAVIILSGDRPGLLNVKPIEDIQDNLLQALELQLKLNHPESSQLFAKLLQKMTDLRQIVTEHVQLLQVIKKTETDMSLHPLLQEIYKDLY", "assay": "Partial agonist activity at recombinant N-terminal GFP-fused PPARgamma LBD (unknown origin) assessed as increase in biotinylated-CBP peptide recruitment measured after 2 hrs by HTRF assay", "in_short": "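Cell-free HTRF assay of CBP coactivator recruitment to recombinant PPARγ protein.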"}, "[2]": {"biological_target": "T1, Peroxisome proliferator-activated receptor gamma", "assay": "Partial agonist activity at Gal4-fused PPARgamma LBD (unknown origin) expressed in HEK293T cells after 14 to 16 hrs by dual-Glo luciferase assay", "format": "cell-based", "in_short": "(§1)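 Gal4 hybrid reporter assay in transiently transfected HEK293T cells. Constructs fuse the yeast Gal4 DNA-binding domain to the human receptor LBD. Firefly luciferase is the reporter. Constitutive renilla luciferase monitors transfection efficiency and toxicity. EC50 and maximal relative activation are reported as mean±S.E.M., n≥3.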"}, "[3]": {"biological_target": "Liver X receptor (Homo sapiens) (UniProt Q13133+P55055)", "assay": "Agonist activity at LXR (unknown origin) at 10 uM", "format": "protein assay"}, "[4]": {"biological_target": "Retinoid X receptor (Homo sapiens) (UniProt P28702+P48443+P19793)", "sequence (P19793 whole entry, looked up)": "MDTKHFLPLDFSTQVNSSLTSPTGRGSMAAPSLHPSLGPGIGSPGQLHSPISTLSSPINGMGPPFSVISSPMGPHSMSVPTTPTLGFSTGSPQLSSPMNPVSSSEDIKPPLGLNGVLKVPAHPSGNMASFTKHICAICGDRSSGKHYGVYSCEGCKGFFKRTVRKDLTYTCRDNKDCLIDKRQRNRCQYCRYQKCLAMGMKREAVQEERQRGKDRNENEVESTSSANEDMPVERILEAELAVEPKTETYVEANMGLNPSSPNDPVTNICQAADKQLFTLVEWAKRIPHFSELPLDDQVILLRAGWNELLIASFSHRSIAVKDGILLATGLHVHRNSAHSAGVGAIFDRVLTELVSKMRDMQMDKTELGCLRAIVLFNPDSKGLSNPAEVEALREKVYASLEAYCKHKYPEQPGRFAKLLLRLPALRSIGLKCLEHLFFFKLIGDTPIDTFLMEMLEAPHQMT", "sequence (P28702 whole entry, looked up)": "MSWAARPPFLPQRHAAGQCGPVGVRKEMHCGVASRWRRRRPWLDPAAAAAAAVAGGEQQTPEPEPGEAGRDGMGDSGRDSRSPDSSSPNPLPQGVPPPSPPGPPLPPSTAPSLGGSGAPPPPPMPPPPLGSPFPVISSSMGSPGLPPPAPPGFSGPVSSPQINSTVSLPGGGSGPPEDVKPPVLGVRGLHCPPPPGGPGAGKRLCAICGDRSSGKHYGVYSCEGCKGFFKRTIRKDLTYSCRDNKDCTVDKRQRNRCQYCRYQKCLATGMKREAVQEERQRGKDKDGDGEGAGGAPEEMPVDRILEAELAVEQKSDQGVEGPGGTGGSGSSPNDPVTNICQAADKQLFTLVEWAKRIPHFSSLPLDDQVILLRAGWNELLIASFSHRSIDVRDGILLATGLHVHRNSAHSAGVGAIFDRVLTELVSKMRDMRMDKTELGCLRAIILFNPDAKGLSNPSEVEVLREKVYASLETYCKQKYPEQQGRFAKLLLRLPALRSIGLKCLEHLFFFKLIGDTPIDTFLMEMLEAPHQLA", "sequence (P48443 whole entry, looked up)": "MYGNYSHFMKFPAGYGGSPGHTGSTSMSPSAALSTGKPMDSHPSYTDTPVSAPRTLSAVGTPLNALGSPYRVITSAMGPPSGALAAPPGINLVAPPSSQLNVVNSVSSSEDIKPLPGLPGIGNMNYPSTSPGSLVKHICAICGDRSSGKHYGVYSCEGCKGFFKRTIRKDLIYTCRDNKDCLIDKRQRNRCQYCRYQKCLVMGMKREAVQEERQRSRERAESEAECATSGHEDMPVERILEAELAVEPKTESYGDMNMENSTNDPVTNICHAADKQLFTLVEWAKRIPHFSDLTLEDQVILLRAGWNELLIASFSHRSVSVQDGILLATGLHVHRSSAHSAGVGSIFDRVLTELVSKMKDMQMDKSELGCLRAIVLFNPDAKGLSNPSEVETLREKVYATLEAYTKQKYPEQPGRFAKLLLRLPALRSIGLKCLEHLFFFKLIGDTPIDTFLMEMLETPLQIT", "assay": "Agonist activity at RXR (unknown origin) at 10 uM", "format": "protein assay"}, "[5]": {"biological_target": "Retinoic acid receptor (Homo sapiens) (UniProt P13631+P10826+P10276)", "sequence (P10276 whole entry, looked up)": "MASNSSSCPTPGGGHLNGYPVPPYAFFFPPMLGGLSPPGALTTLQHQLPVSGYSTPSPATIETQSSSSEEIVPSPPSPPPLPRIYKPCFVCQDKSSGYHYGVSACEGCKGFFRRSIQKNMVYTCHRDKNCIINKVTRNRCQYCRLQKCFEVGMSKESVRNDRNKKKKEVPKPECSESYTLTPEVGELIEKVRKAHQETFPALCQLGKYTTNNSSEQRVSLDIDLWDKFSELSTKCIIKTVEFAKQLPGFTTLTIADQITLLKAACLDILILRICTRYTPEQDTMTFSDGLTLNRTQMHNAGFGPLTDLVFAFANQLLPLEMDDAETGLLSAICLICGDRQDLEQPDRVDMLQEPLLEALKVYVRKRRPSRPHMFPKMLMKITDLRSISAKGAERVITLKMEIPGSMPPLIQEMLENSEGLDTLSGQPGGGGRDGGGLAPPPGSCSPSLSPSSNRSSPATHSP", "sequence (P10826 whole entry, looked up)": "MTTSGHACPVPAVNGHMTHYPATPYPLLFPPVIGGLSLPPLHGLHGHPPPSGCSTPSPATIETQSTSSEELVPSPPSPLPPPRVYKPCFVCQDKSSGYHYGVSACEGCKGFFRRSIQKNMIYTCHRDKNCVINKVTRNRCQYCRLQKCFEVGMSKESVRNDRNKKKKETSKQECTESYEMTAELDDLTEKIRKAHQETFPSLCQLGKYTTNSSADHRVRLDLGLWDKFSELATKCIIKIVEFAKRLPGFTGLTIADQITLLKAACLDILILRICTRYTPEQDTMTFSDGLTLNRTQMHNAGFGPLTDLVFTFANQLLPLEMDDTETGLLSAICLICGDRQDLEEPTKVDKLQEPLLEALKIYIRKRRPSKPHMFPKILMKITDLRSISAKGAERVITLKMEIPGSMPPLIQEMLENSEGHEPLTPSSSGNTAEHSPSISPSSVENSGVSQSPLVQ", "sequence (P13631 whole entry, looked up)": "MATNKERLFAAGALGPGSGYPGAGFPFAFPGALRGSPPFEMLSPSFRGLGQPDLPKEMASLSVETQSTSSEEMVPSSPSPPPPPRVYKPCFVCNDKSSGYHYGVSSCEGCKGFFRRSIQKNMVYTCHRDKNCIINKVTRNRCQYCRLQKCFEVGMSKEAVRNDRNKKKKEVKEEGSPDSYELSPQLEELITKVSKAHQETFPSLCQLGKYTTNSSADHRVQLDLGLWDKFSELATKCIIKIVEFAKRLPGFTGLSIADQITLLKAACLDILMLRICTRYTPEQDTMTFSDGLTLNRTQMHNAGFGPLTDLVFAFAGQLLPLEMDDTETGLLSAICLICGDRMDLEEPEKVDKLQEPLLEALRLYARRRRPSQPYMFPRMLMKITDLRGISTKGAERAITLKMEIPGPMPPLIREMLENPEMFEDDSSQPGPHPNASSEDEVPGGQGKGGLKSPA", "assay": "Agonist activity at RAR (unknown origin) at 10 uM", "format": "protein assay"}, "[6]": {"biological_target": "T2, Peroxisome proliferator-activated receptor alpha (Homo sapiens) (UniProt Q07869)", "T2 sequence (whole entry)": "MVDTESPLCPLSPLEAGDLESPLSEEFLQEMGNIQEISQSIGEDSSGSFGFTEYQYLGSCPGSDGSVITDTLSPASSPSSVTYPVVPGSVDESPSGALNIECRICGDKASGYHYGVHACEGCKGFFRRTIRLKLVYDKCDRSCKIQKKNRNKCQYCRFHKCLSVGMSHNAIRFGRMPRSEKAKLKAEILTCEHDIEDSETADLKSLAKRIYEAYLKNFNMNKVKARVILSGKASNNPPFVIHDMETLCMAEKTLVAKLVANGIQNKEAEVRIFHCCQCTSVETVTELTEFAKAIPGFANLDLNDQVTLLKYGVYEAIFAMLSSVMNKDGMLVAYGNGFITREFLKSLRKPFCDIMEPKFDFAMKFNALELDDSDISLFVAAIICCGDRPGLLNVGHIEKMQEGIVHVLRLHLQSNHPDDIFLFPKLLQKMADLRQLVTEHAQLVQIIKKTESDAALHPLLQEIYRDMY", "assay": "Partial agonist activity at Gal4-fused PPARalpha LBD (unknown origin) expressed in HEK293T cells after 14 to 16 hrs by dual-Glo luciferase assay relative to GW7647", "format": "cell-based", "in_short": "as §1"}, "[7]": {"biological_target": "T3, Peroxisome proliferator-activated receptor gamma (Homo sapiens) (UniProt P37231)", "T3 sequence (whole entry)": "T1 sequence (P37231 whole entry)", "assay": "Partial agonist activity at Gal4-fused PPARgamma LBD (unknown origin) expressed in HEK293T cells after 14 to 16 hrs by dual-Glo luciferase assay relative to pioglitazone", "format": "cell-based", "in_short": "as §1"}, "[8]": {"biological_target": "T4, Peroxisome proliferator-activated receptor alpha (Homo sapiens, UniProt Q07869)", "T4 sequence (Q07869 whole entry)": "T2 sequence (whole entry)", "assay": "Partial agonist activity at Gal4-fused PPARalpha LBD (unknown origin) expressed in HEK293T cells after 14 to 16 hrs by dual-Glo luciferase assay", "format": "cell-based", "in_short": "as §1"}, "[9]": {"biological_target": "T5, Bile acid receptor (Homo sapiens) (UniProt Q96RI1)", "T5 sequence (whole entry)": "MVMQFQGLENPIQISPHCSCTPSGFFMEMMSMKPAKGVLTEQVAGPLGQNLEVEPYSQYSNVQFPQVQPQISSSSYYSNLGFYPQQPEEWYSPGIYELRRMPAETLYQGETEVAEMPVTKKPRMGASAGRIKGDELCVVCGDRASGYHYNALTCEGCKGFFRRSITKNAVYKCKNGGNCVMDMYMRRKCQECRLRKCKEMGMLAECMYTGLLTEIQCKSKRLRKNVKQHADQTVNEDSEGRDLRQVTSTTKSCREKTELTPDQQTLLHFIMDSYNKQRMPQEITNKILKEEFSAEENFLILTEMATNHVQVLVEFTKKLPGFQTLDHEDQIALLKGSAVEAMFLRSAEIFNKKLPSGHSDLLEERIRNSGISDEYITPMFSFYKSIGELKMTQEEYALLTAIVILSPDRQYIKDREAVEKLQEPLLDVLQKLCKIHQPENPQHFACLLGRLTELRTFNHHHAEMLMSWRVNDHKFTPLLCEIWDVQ", "assay": "Agonist activity at FXR (unknown origin) at 10 uM"}, "[10]": {"biological_target": "T1, Peroxisome proliferator-activated receptor gamma", "assay": "Partial agonist activity at recombinant N-terminal GFP-fused PPARgamma LBD (unknown origin) assessed as increase in biotinylated-SRC1 peptide recruitment measured after 2 hrs by HTRF assay"}, "[11]": {"biological_target": "T6, Peroxisome proliferator-activated receptor delta (Homo sapiens, UniProt Q03181)", "T6 sequence (Q03181 whole entry)": "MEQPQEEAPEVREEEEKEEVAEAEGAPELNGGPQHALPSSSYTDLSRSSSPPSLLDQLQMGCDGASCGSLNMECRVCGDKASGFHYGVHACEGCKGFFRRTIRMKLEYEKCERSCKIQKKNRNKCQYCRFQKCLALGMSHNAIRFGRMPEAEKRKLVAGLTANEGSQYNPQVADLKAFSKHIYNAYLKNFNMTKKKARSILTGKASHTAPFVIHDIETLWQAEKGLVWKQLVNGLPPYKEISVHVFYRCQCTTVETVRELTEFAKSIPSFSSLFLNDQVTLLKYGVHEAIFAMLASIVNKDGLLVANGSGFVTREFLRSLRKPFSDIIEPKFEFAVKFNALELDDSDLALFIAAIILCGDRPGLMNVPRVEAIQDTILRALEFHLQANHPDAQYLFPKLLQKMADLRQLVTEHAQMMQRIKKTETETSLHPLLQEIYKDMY", "assay": "Partial agonist activity at Gal4-fused PPARdelta LBD (unknown origin) expressed in HEK293T cells after 14 to 16 hrs by dual-Glo luciferase assay", "format": "cell-based", "in_short": "as §1"}, "[12]": {"biological_target": "T3, Peroxisome proliferator-activated receptor gamma (Homo sapiens)", "assay": "Selective modulation of PPARgamma in human HepG2 cells assessed as induction of adiponectin mRNA expression at 1 uM measured after 12 hrs by qPCR analysis", "format": "cell-based", "in_short": "(§2)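 HepG2 cells were incubated with test compound at 1 µM. mRNA of the PPARγ target genes adiponectin and ANGPTL4 was quantified. Mean±S.E.M., n≥3.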"}, "[13]": {"biological_target": "T7, Peroxisome proliferator-activated receptor delta (Homo sapiens) (UniProt Q03181)", "T7 sequence (whole entry)": "T6 sequence (Q03181 whole entry)", "assay": "Partial agonist activity at Gal4-fused PPARdelta LBD (unknown origin) expressed in HEK293T cells after 14 to 16 hrs by dual-Glo luciferase assay relative to L165041", "format": "cell-based", "in_short": "as §1"}, "[14]": {"assay": "Stability in Sprague-Dawley rat liver microsomes assessed as parent compound remaining at 10 uM after 60 mins by HPLC analysis", "format": "ADME, Microsome", "details": "read-out: Stability", "in_short": "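Incubation with rat liver microsomes, measuring compound remaining after 60 minutes.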"}, "[15]": {"assay": "Partial agonist activity at recombinant PPARgamma LBD/N-terminal GFP-fused RXRalpha mutant LBD (unknown origin) assessed as increase in biotinylated-CBP peptide recruitment measured after 2 hrs by HTRF assay", "design": "species or system Homo sapiens", "in_short": "(§3)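 Cell-free HTRF assay of coactivator peptide recruitment (CBP or SRC-1) to the recombinant PPARγ:RXRα heterodimer.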"}, "[16]": {"assay": "Partial agonist activity at recombinant PPARgamma LBD/N-terminal GFP-fused RXRalpha mutant LBD (unknown origin) assessed as increase in biotinylated-SRC1 peptide recruitment measured after 2 hrs by HTRF assay", "design": "species or system Homo sapiens", "in_short": "as §3"}, "[17]": {"biological_target": "T1, Peroxisome proliferator-activated receptor gamma", "assay": "Selective modulation of PPARgamma in human HepG2 cells assessed as induction of ANGPTL4 mRNA expression at 1 uM measured after 12 hrs by qPCR analysis", "format": "cell-based", "details": "hepg2, 12 h", "in_short": "as §2"}, "NHDF [18]": {"tested_on": "NHDF", "assay": "(§4) Induction of adipogenesis in NHDF assessed as reduction in fibroblast differentiation into matured adipocytes at 0.2 to 20 uM administered on day 3 of differentiation 1 and day 5 of differentiation 2 followed by media refreshment at 2 days interval up to 13 days and measured on day 14 by Oil red O staining based light microscopic analysis", "format": "cell-based", "details": "human", "in_short": "(§5)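 Primary human fibroblasts (NHDF) were differentiated to mature adipocytes and treated with ligand or DMSO; the test compound was used at 0.2, 2 and 20 µM and the reference at 2 µM. Lipid accumulation was read by Oil Red O staining, with four replicates.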"}, "NHDF [19]": {"tested_on": "NHDF", "assay": "as §4, with “2” for “0.2 to 20”", "format": "cell-based", "details": "human", "in_short": "as §5"}},
  "note": "Calls of active or inactive are those of the source. The calls are words filed in the database; no cut-off is given here.",
  "data": [
    {"molecule": "CCCCCCC(Sc1nc2ccc(NS(=O)(=O)c3ccc(Cl)cc3Cl)cc2s1)C(=O)O", "note": "(configuration not stated)", "values": [
      {"measurement": "EC50", "setting": "[1]", "result": 197, "unit": "nM"},
      {"measurement": "EC50", "setting": "[2]", "result": 2.2, "unit": "nM"},
      {"measurement": "Activity", "setting": "[3]", "result": "inactive"},
      {"measurement": "Activity", "setting": "[4]", "result": "inactive"},
      {"measurement": "Activity", "setting": "[5]", "result": "inactive"},
      {"measurement": "max activation", "setting": "[6]", "result": 29, "unit": "%"},
      {"measurement": "max activation", "setting": "[7]", "result": 67, "unit": "%"},
      {"measurement": "EC50", "setting": "[8]", "result": 500, "unit": "nM"},
      {"measurement": "Activity", "setting": "[9]", "result": "inactive"},
      {"measurement": "EC50", "setting": "[10]", "result": 107, "unit": "nM"},
      {"measurement": "EC50", "setting": "[11]", "result": 400, "unit": "nM"},
      {"measurement": "Activity", "setting": "[12]", "result": "Active"},
      {"measurement": "max activation", "setting": "[13]", "result": 12, "unit": "%"},
      {"measurement": "remaining at 1 h, 10 µM", "setting": "[14]", "result": 80, "unit": "%"},
      {"measurement": "EC50", "setting": "[15]", "result": 437, "unit": "nM"},
      {"measurement": "EC50", "setting": "[16]", "result": 887, "unit": "nM"},
      {"measurement": "Activity", "setting": "[17]", "result": "Not Active"},
      {"measurement": "Activity", "setting": "NHDF [18]", "result": "Non-Toxic"}
    ]},
    {"molecule": "CN(CCOc1ccc(CC2SC(=O)NC2=O)cc1)c1ccccn1", "note": "(configuration not stated) [ROSIGLITAZONE]", "values": [
      {"measurement": "Activity", "setting": "[12]", "result": "Active"},
      {"measurement": "Activity", "setting": "NHDF [19]", "result": "Toxic"},
      {"measurement": "EC50", "setting": "[15]", "result": 121, "unit": "nM"},
      {"measurement": "EC50", "setting": "[16]", "result": 116, "unit": "nM"}
    ]}
  ]
}
